In ChEMBL document CHEMBL3526116, “Toxicological evaluation of acyl glucuronides of nonsteroidal anti-inflammatory drugs using human embryonic kidney 293 cells stably expressing human UDP-glucuronosyltransferase and human hepatocytes” (Drug Metab Dispos, 2011):

Key:
HEK293 [1] = assay: Cytotoxicity against HEK293 cells expressing UGT1A3 assessed as decrease in cell viability at 1 mM measured at 24 hrs by MTT assay; type: ADME, cell-based; details: human, hek293, 24 h, 1000 µM
[2] = molecular target: T1, UDP-glucuronosyltransferase 1A3 (Homo sapiens, UniProt P35503); assay: Activity of human UGT1A3 expressed in HEK293 cells assessed as enzyme-mediated compound formation in cell culture medium treated with ibuprofen at 1 mM measured at 6 to 24 hrs by LC-MS/MS analysis; type: ADME, cell-based; details: hek293, 1000 µM
T1 sequence (P35503 whole entry): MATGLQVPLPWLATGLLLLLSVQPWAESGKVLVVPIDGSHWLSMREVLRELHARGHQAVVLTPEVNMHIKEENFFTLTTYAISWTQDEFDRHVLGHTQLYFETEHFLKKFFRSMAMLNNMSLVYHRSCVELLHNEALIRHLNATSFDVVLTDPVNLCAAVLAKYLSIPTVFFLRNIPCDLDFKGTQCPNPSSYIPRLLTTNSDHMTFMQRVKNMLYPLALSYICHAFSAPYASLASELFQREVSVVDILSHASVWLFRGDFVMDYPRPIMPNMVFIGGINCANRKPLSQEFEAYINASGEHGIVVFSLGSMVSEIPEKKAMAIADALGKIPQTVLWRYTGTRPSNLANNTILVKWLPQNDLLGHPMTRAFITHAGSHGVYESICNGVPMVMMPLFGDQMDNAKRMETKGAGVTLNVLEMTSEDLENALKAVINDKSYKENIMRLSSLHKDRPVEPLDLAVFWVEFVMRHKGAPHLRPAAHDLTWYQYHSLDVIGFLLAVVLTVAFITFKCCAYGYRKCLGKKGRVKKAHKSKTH
Summary of the method: (§1)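 HEK293 stably expressing human UGT1A3 (G418-selected), 2 x 10^5 cells/well in 1 mL DMEM with 0.5% FBS, exposed immediately to drug for 6, 12 or 24 h; DMSO ≤0.1% final. Cells and medium separated by centrifugation, cell fraction resuspended in PBS; aliquots mixed 1:1 with methanol/acetic acid (100:1), spun, supernatant analysed by LC-MS/MS. Triplicate determinations, mean ± SD.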

[3] = Drug level in cell culture medium treated with ibuprofen at 1 mM measured at 6 hrs by LC-MS/MS analysis in presence of acyl glucuronidation inhibitor (-)-borneol; type: physicochemical; details: 1000 µM
[4] = molecular target: T1, UDP-glucuronosyltransferase 1A3; assay: Activity of human UGT1A3 expressed in HEK293 cells assessed as enzyme-mediated compound formation in cell culture medium treated with ibuprofen at 1 mM by LC-MS/MS analysis; type: ADME, cell-based; details: hek293, 1000 µM, TDE = time-dependent effect; summary of the method: as §1
Hepatocyte [5] = assay: Drug level in human hepatocytes assessed per 2 x 10^5 cells treated with ibuprofen at 1 mM measured at 6 hrs by LC-MS/MS analysis in presence of acyl glucuronidation inhibitor (-)-borneol; type: ADME, cell-based; details: 1000 µM
Hepatocyte [6] = assay: Drug level in human hepatocytes assessed per 2 x 10^5 cells treated with ibuprofen at 1 mM measured at 6 hrs by LC-MS/MS analysis in absence of acyl glucuronidation inhibitor (-)-borneol; type: ADME, cell-based; details: 1000 µM
[7] = molecular target: T1, UDP-glucuronosyltransferase 1A3; assay: Activity of human UGT1A3 expressed in HEK293 cells assessed as enzyme-mediated compound formation per 2 x 10^5 cells treated with ibuprofen at 1 mM measured at 24 hrs by LC-MS/MS analysis; type: ADME, cell-based; details: hek293, 24 h, 1000 µM; summary of the method: as §1
[8] = Drug level in cell culture medium treated with ibuprofen at 1 mM measured at 6 hrs by LC-MS/MS analysis in absence of acyl glucuronidation inhibitor (-)-borneol; type: physicochemical; details: 1000 µM
Nucleic Acid = assay: Ratio of drug level in human hepatocytes to HEK293 cells expressing UGT1A3 treated with ibuprofen at 1 mM; type: ADME, cell-based, Hepatocyte; details: 1000 µM
Summary of the method: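 Acyl glucuronide in cell fraction (pmol/2 x 10^5 cells) by LC-MS/MS after 6 h exposure in human hepatocytes without (-)-borneol, set against HEK/UGT1A3 cells (2 x 10^5 cells/well, DMEM with 0.5% FBS) exposed to the same drug level; cells pelleted at 3000 x g, resuspended in PBS, extracted with methanol/acetic acid.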

HEK293 [9] = assay: Cytotoxicity against HEK293 cells expressing UGT1A4 assessed as decrease in cell viability at 1 mM measured at 24 hrs by MTT assay; type: ADME, cell-based; details: human, hek293, 24 h, 1000 µM
HEK293 [10] = assay: Cytotoxicity against HEK293 cells expressing UGT assessed as decrease in cell viability at 1 mM measured up to 72 hrs by MTT assay; type: ADME, cell-based; details: human, hek293, 72 h, 1000 µM
Summary of the method: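 Mock and UGT1A3/UGT1A4 stable HEK293 cells given drug for up to 72 h; viability measured by WST-8-based MTT assay.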

HEK293 [11] = assay: Genotoxicity in HEK293 cells expressing UGT1A3 assessed as DNA strand breaks at 1 mM after 24 hrs by comet assay; type: toxicity, cell-based; details: human, hek293, 24 h, 1000 µM
Summary of the method: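 Alkaline comet assay: HEK/UGT1A3 cells seeded 24 h before, treated 24 h in DMEM with 0.5% FBS (vehicle 0.1% DMSO; MMS 0.1 mM positive control). Cells embedded in LMP agarose, lysed 1 h at 4°C at pH 10, unwound 30 min in NaOH/EDTA, electrophoresed 300 mA 20 min, ethidium-stained; tail moment scored on 150-180 comets over >3 experiments, median (IQR).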

CC1=C(CC(=O)O)c2cc(F)ccc2/C1=C\c1ccc([S+](C)[O-])cc1 (stereo not given)
Activity (HEK293 [1]): Non-toxic

CC(C)Cc1ccc(C(C)C(=O)O[C@@H]2O[C@H](C(=O)O)[C@@H](O)[C@H](O)[C@H]2O)cc1 (stereo not given in full)
Drug metabolism [2]: 114.7 pmol/mL
Drug metabolism [3]: 126.5 pmol/mL
Drug metabolism [4]: tde
Drug metabolism (Hepatocyte [5]): 3.5 pmol
Drug metabolism (Hepatocyte [6]): 27.7 pmol
Drug metabolism [7]: 7.2 pmol
Drug metabolism [8]: 1156.7 pmol/mL
Ratio (Nucleic Acid): 6

CC(=O)Oc1ccccc1C(=O)O [ASPIRIN]
Activity (HEK293 [1]): Non-toxic

CC(C)(Oc1ccc(CCNC(=O)c2ccc(Cl)cc2)cc1)C(=O)O [BEZAFIBRATE]
Activity (HEK293 [1]): Non-toxic

CC(C)(Oc1ccc(Cl)cc1)C(=O)O [CLOFIBRIC ACID]
Activity (HEK293 [9]): Non-toxic
Activity (HEK293 [1]): Non-toxic
Activity (HEK293 [10]): Non-toxic
Activity (HEK293 [11]): Toxic

CC(C(=O)O)c1ccc(-c2ccccc2)c(F)c1 (stereo not given) [FLURBIPROFEN]
Activity (HEK293 [1]): Non-toxic

NS(=O)(=O)c1cc(C(=O)O)c(NCc2ccco2)cc1Cl [FUROSEMIDE]
Activity (HEK293 [1]): Non-toxic

Cc1ccc(C)c(OCCCC(C)(C)C(=O)O)c1 [GEMFIBROZIL]
Activity (HEK293 [9]): Non-toxic
Activity (HEK293 [1]): Non-toxic
Activity (HEK293 [10]): Non-toxic
